# Legend:
# Streptococcus pneumoniae [1] = assay: Antibacterial activity against macrolide-resistant Streptococcus pneumoniae 3665 harboring mef(A) gene after 26 passages and 10 compound-free subculturing by retest method; format: functional
# Streptococcus pneumoniae [2] = assay: Antibacterial activity against macrolide-susceptible Streptococcus pneumoniae 7127 harboring S20N mutation in L4 ribosomal protein and A105V mutation in L22 ribosomal protein after 16 passages and 10 compound-free subculturing by retest method; format: functional
# Streptococcus pyogenes [3] = assay: Antibacterial activity against macrolide-resistant Streptococcus pyogenes 2094 harboring erm(A) gene after 5 passages and 10 compound-free subculturing by retest method
# Streptococcus pyogenes [4] = assay: Antibacterial activity against macrolide-resistant Streptococcus pyogenes 2094 harboring erm(A) gene after 6 passages and 10 compound-free subculturing by retest method
# Streptococcus pneumoniae [5] = assay: Antibacterial activity against Streptococcus pneumoniae harboring mutation in 23S rRNA after overnight incubation by agar dilution method; format: functional
# In short: (§1)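 Clinical isolates collected 1998–2008, with macrolide-resistance genes confirmed by PCR. MICs by agar dilution on Mueller-Hinton agar with 5% sheep blood. Inoculum 10^4 CFU/spot, incubated overnight at 35°C in ambient air. S. pneumoniae ATCC 49619 was the quality-control strain in every run.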
# Streptococcus pneumoniae [6] = assay: Antibacterial activity against macrolide-resistant Streptococcus pneumoniae harboring erm(B) and mef(A) gene after overnight incubation by agar dilution method; format: functional
# In short: (§2)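 Agar dilution MICs on Mueller-Hinton agar with 5% sheep blood. Inoculum 10^4 CFU/spot, incubated overnight at 35°C in ambient air. Clinical S. pneumoniae or group A streptococcal isolates; resistance genotypes (erm(B), erm(A), mef(A)/mef(E)) were assigned by PCR. S. pneumoniae ATCC 49619 served as QC strain in each run. Range, MIC50 and MIC90 reported per phenotype group.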
# Streptococcus pneumoniae [7] = assay: Antibacterial activity against macrolide-susceptible Streptococcus pneumoniae 1077 after 29 passages and 10 compound-free subculturing by retest method; format: functional
# Streptococcus pneumoniae [8] = assay: Antibacterial activity against penicillin-resistant Streptococcus pneumoniae after overnight incubation by agar dilution method; format: functional
# In short: (§3)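 Agar dilution on Mueller-Hinton agar supplemented with 5% sheep blood. Inoculum 10^4 CFU/spot, incubated overnight at 35°C in ambient air. Test strains were clinical pneumococcal isolates. S. pneumoniae ATCC 49619 was included as the quality control strain in each run. MIC range, MIC50 and MIC90 were reported for each susceptibility category.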
# Streptococcus pyogenes [9] = assay: Antibacterial activity against macrolide-resistant Streptococcus pyogenes 2011 harboring mef(A) gene after overnight incubation by agar dilution method
# Streptococcus pneumoniae [10] = assay: Antibacterial activity against macrolide-resistant Streptococcus pneumoniae 3009 harboring mutation in 23S rRNA after 20 passages and 10 compound-free subculturing by retest method; format: functional
# Streptococcus pneumoniae [11] = assay: Antibacterial activity against quinolone-resistant Streptococcus pneumoniae after overnight incubation by agar dilution method; format: functional; in short: as §3
# Streptococcus pneumoniae [12] = assay: Antibacterial activity against macrolide-susceptible Streptococcus pneumoniae 1077 after 15 passages and 10 compound-free subculturing by retest method; format: functional
# Streptococcus pneumoniae [13] = assay: Antibacterial activity against macrolide-susceptible Streptococcus pneumoniae 1077 after 43 passages and 10 compound-free subculturing by retest method; format: functional
# Streptococcus pneumoniae [14] = assay: Antibacterial activity against macrolide-resistant Streptococcus pneumoniae 3009 harboring mutation in 23S rRNA after overnight incubation by agar dilution method; format: functional
# Streptococcus pneumoniae [15] = assay: Antibacterial activity against macrolide-resistant Streptococcus pneumoniae 1635 harboring erm(A) gene after 49 passages and 10 compound-free subculturing by retest method; format: functional
# In short: (§4)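 Multistep selection by daily serial passage in subinhibitory drug concentrations. Medium was cation-adjusted Mueller-Hinton broth plus 5% lysed horse blood. Each day the next inoculum came from the tube 1–2 dilutions below the MIC whose turbidity matched the growth control, for up to 50 days. Clone MICs by CLSI macrodilution; identity to the parent confirmed by SmaI PFGE.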
# Streptococcus pneumoniae [16] = assay: Antibacterial activity against macrolide-resistant Streptococcus pneumoniae 1635 harboring erm(A) gene after 32 passages and 10 compound-free subculturing by retest method; format: functional; in short: as §4
# Streptococcus pneumoniae [17] = assay: Antibacterial activity against Streptococcus pneumoniae harboring mutation in L4 ribosomal protein after overnight incubation by agar dilution method; format: functional; in short: as §1
# Streptococcus pyogenes [18] = assay: Antibacterial activity against macrolide-susceptible Streptococcus pyogenes 2132 after 28 passages and 10 compound-free subculturing by retest method
# Streptococcus pneumoniae [19] = assay: Antibacterial activity against Streptococcus pneumoniae harboring erm(B) and mef(A) gene after overnight incubation by agar dilution method; format: functional; in short: as §1
# Streptococcus pyogenes [20] = assay: Antibacterial activity against macrolide-resistant Streptococcus pyogenes harboring erm(B) gene after overnight incubation by agar dilution method; format: functional; in short: as §2
# Streptococcus pyogenes [21] = assay: Antibacterial activity against Streptococcus pyogenes harboring mutation in L4 ribosomal protein after overnight incubation by agar dilution method; format: functional; in short: as §1
# Streptococcus pyogenes [22] = assay: Antibacterial activity against macrolide-susceptible Streptococcus pyogenes after overnight incubation by agar dilution method; format: functional
# In short: (§5)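 Agar dilution on Mueller-Hinton agar supplemented with 5% sheep blood, inoculum 10^4 CFU/spot, read after overnight incubation at 35°C in ambient air. Clinical isolates with defined genotypes; S. pneumoniae ATCC 49619 quality control strain included in each run. MIC50/MIC90 are MICs inhibiting 50% and 90% of isolates.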
# Streptococcus pneumoniae [23] = assay: Antibacterial activity against macrolide-resistant Streptococcus pneumoniae 2686 harboring mutation in L4 ribosomal protein after 14 passages and 10 compound-free subculturing by retest method; format: functional
# Streptococcus pyogenes [24] = assay: Antibacterial activity against macrolide-susceptible Streptococcus pyogenes 2132 after 50 passages following overnight incubation by agar dilution method
# Streptococcus pneumoniae [25] = assay: Antibacterial activity against penicillin-intermediate Streptococcus pneumoniae after overnight incubation by agar dilution method; format: functional; in short: as §5
# Streptococcus pyogenes [26] = assay: Antibacterial activity against macrolide-resistant Streptococcus pyogenes 2011 harboring mef(A) gene after 35 passages and 10 compound-free subculturing by retest method
# Streptococcus pyogenes [27] = assay: Antibacterial activity against macrolide-resistant Streptococcus pyogenes 237 harboring mutation in L4 ribosomal protein after 50 passages following overnight incubation by agar dilution method
# Streptococcus pyogenes [28] = assay: Antibacterial activity against macrolide-resistant Streptococcus pyogenes 2368 harboring erm(B) gene after 18 passages and 10 compound-free subculturing by retest method
# Streptococcus pneumoniae [29] = assay: Antibacterial activity against macrolide-resistant Streptococcus pneumoniae 3665 harboring mef(A) gene after 14 passages and 10 compound-free subculturing by retest method; format: functional
# Streptococcus pneumoniae [30] = assay: Antibacterial activity against macrolide-resistant Streptococcus pneumoniae 24 harboring erm(B) gene after overnight incubation by agar dilution method; format: functional
# Streptococcus pneumoniae [31] = assay: Antibacterial activity against macrolide-susceptible Streptococcus pneumoniae 7127 harboring S20N mutation in L4 ribosomal protein and A105V mutation in L22 ribosomal protein after overnight incubation by agar dilution method; format: functional
# Streptococcus pneumoniae [32] = assay: Antibacterial activity against macrolide-resistant Streptococcus pneumoniae 1076 harboring erm(B) and mef(A) gene after 18 passages and 10 compound-free subculturing by retest method; format: functional; in short: as §4
compound,measurement,setting,value
CC[C@H]1OC(=O)[C@H](C)[C@@H](O[C@H]2C[C@@](C)(OC)[C@@H](O)[C@H](C)O2)[C@H](C)[C@@H](O[C@@H]2O[C@H](C)C[C@H](N(C)C)[C@H]2O)[C@](C)(OC)C[C@@H](C)C(=O)[C@H](C)[C@@H](O)[C@]1(C)O [CLARITHROMYCIN],MIC,Streptococcus pneumoniae [1],8 µg/mL
same,MIC,Streptococcus pneumoniae [2],0.125 µg/mL
same,MIC,Streptococcus pyogenes [3],1 µg/mL
same,MIC,Streptococcus pyogenes [4],> 64 µg/mL
same,MIC,Streptococcus pneumoniae [5],8 µg/mL
same,MIC50,Streptococcus pneumoniae [6],> 64 µg/mL
same,MIC,Streptococcus pneumoniae [7],> 64 µg/mL
same,MIC50,Streptococcus pneumoniae [8],16 µg/mL
same,MIC,Streptococcus pyogenes [9],4 µg/mL
same,MIC,Streptococcus pneumoniae [10],> 64 µg/mL
same,MIC50,Streptococcus pneumoniae [11],0.03 µg/mL
same,MIC,Streptococcus pneumoniae [12],> 64 µg/mL
same,MIC,Streptococcus pneumoniae [13],0.06 µg/mL
same,MIC,Streptococcus pneumoniae [14],16 µg/mL
same,MIC,Streptococcus pneumoniae [15],> 64 µg/mL
same,MIC,Streptococcus pneumoniae [16],1 µg/mL
same,MIC50,Streptococcus pneumoniae [17],16 µg/mL
same,MIC90,Streptococcus pneumoniae [17],32 µg/mL
same,MIC,Streptococcus pyogenes [18],0.25 µg/mL
same,MIC50,Streptococcus pneumoniae [19],> 64 µg/mL
same,MIC50,Streptococcus pyogenes [20],> 64 µg/mL
same,MIC90,Streptococcus pyogenes [20],> 64 µg/mL
same,MIC,Streptococcus pyogenes [21],1 µg/mL
same,MIC50,Streptococcus pyogenes [22],0.03 µg/mL
same,MIC90,Streptococcus pyogenes [22],0.06 µg/mL
same,MIC,Streptococcus pneumoniae [23],> 64 µg/mL
same,MIC,Streptococcus pyogenes [24],0.016 µg/mL
same,MIC50,Streptococcus pneumoniae [25],16 µg/mL
same,MIC90,Streptococcus pneumoniae [25],> 64 µg/mL
same,MIC,Streptococcus pyogenes [26],4 µg/mL
same,MIC,Streptococcus pyogenes [27],1 µg/mL
same,MIC,Streptococcus pyogenes [28],> 64 µg/mL
same,MIC,Streptococcus pneumoniae [29],2 µg/mL
same,MIC,"Streptococcus pneumoniae [29]; Streptococcus pneumoniae, 3665, read-out: MIC",4 µg/mL
same,MIC,Streptococcus pneumoniae [30],> 64 µg/mL
same,MIC,Streptococcus pneumoniae [31],0.03 µg/mL
same,MIC,Streptococcus pneumoniae [32],> 64 µg/mL

# Reference: ChEMBL document CHEMBL1240350, “In vitro activity of CEM-101 against Streptococcus pneumoniae and Streptococcus pyogenes with defined macrolide resistance mechanisms” (Antimicrob Agents Chemother, 2010)
